Source: ChEMBL document CHEMBL3407339, “A novel series of thiazolyl-pyrazoline derivatives: synthesis and evaluation of antifungal activity, cytotoxicity and genotoxicity” (Eur J Med Chem, 2015)
≈ marks a conversion by molar mass, not a printed value.

test system: Salmonella typhimurium; assay: Mutagenicity in Salmonella typhimurium TA98 at 5 mg/ml after 48 hrs by AMES MPF assay in presence of Sprague-Dawley rat liver microsomal S9 fraction relative to baseline; assay type: toxicity, organism-based; details: salmonella enterica subsp. enterica serovar typhimurium
Outline: (§1)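 Ames MPF fluctuation test with TA98/TA100. Overnight cultures (37 °C, 14–16 h) mixed with exposure medium; ±Aroclor-1254-induced rat liver S9 (final 4.5% v/v). Compounds in DMSO, 0.156–5 mg/mL. 90 min exposure at 37 °C, then indicator medium; 48 wells per concentration, 48 h at 37 °C, in triplicate. Yellow wells counted; fold induction over baseline (mean + 1 SD of zero-dose control).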

SMILES	fold change (FC)
Cc1ccc(C2=NN(c3nc(-c4ccc(S(C)(=O)=O)cc4)cs3)C(c3ccc(F)cc3)C2)s1 (stereo not drawn)	0.81

test system: Salmonella typhimurium; assay: Mutagenicity in Salmonella typhimurium TA100 at 2.5 mg/ml after 48 hrs by AMES MPF assay in presence of Sprague-Dawley rat liver microsomal S9 fraction relative to baseline; assay type: toxicity, organism-based; details: salmonella enterica subsp. enterica serovar typhimurium; outline: as §1

SMILES	fold change (FC)
Cc1ccc(C2=NN(c3nc(-c4ccc(S(C)(=O)=O)cc4)cs3)C(c3ccc(F)cc3)C2)s1 (stereo not drawn)	1.26

test system: Salmonella typhimurium; assay: Mutagenicity in Salmonella typhimurium TA98 at 0.625 mg/ml after 48 hrs by AMES MPF assay in presence of Sprague-Dawley rat liver microsomal S9 fraction relative to baseline; assay type: toxicity, organism-based; details: salmonella enterica subsp. enterica serovar typhimurium; outline: as §1

SMILES	fold change (FC)
Cc1ccc(C2=NN(c3nc(-c4ccc(S(C)(=O)=O)cc4)cs3)C(c3ccc(F)cc3)C2)s1 (stereo not drawn)	1.63

test system: Salmonella typhimurium; assay: Mutagenicity in Salmonella typhimurium TA100 at 0.625 mg/ml after 48 hrs by AMES MPF assay in presence of Sprague-Dawley rat liver microsomal S9 fraction relative to baseline; assay type: toxicity, organism-based; details: salmonella enterica subsp. enterica serovar typhimurium; outline: as §1

SMILES	fold change (FC)
Cc1ccc(C2=NN(c3nc(-c4ccc(S(C)(=O)=O)cc4)cs3)C(c3ccc(F)cc3)C2)s1 (stereo not drawn)	0.93

test system: Candida parapsilosis; assay: Antifungal activity against Candida parapsilosis NRLL Y 12696 after 48 hrs by broth microdilution assay; assay type: functional; details: Lodderomyces parapsilosis, NRLL Y 12696, 48 h
Outline: (§2)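 Broth microdilution of DMSO stocks serially diluted in sterile water (4 to 0.0039 mg/mL). Yeasts grown on SDA at 37 °C for 24 h, suspended in double-strength PDB at 10⁵ spores/mL. Incubated at 37 °C for 48 h, then sprayed with 0.5% aqueous TTC. MIC = lowest concentration inhibiting visible growth. Ketoconazole reference.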

SMILES	MIC [mg/L]
Cc1ccc(C2=NN(c3nc(-c4ccc(S(C)(=O)=O)cc4)cs3)C(c3ccc(F)cc3)C2)s1 (stereo not drawn)	250 (≈ 502 µM)

test system: Salmonella typhimurium; assay: Mutagenicity in Salmonella typhimurium TA98 at 0.625 mg/ml after 48 hrs by AMES MPF assay in absence of Sprague-Dawley rat liver microsomal S9 fraction relative to baseline; assay type: toxicity, organism-based; details: salmonella enterica subsp. enterica serovar typhimurium; outline: as §1

SMILES	fold change (FC)
Cc1ccc(C2=NN(c3nc(-c4ccc(S(C)(=O)=O)cc4)cs3)C(c3ccc(F)cc3)C2)s1 (stereo not drawn)	0.44

test system: Salmonella typhimurium; assay: Mutagenicity in Salmonella typhimurium TA100 at 5 mg/ml after 48 hrs by AMES MPF assay in presence of Sprague-Dawley rat liver microsomal S9 fraction relative to baseline; assay type: toxicity, organism-based; details: salmonella enterica subsp. enterica serovar typhimurium; outline: as §1

SMILES	fold change (FC)
Cc1ccc(C2=NN(c3nc(-c4ccc(S(C)(=O)=O)cc4)cs3)C(c3ccc(F)cc3)C2)s1 (stereo not drawn)	0.93

test system: Salmonella typhimurium; assay: Mutagenicity in Salmonella typhimurium TA98 at 0.3125 mg/ml after 48 hrs by AMES MPF assay in absence of Sprague-Dawley rat liver microsomal S9 fraction relative to baseline; assay type: toxicity, organism-based; details: salmonella enterica subsp. enterica serovar typhimurium; outline: as §1

SMILES	fold change (FC)
Cc1ccc(C2=NN(c3nc(-c4ccc(S(C)(=O)=O)cc4)cs3)C(c3ccc(F)cc3)C2)s1 (stereo not drawn)	0.22

test system: Salmonella typhimurium; assay: Mutagenicity in Salmonella typhimurium TA100 at 5 mg/ml after 48 hrs by AMES MPF assay in absence of Sprague-Dawley rat liver microsomal S9 fraction relative to baseline; assay type: toxicity, organism-based; details: salmonella enterica subsp. enterica serovar typhimurium; outline: as §1

SMILES	fold change (FC)
Cc1ccc(C2=NN(c3nc(-c4ccc(S(C)(=O)=O)cc4)cs3)C(c3ccc(F)cc3)C2)s1 (stereo not drawn)	1.09

test system: Salmonella typhimurium; assay: Mutagenicity in Salmonella typhimurium TA100 at 2.5 mg/ml after 48 hrs by AMES MPF assay in absence of Sprague-Dawley rat liver microsomal S9 fraction relative to baseline; assay type: toxicity, organism-based; details: salmonella enterica subsp. enterica serovar typhimurium; outline: as §1

SMILES	fold change (FC)
Cc1ccc(C2=NN(c3nc(-c4ccc(S(C)(=O)=O)cc4)cs3)C(c3ccc(F)cc3)C2)s1 (stereo not drawn)	0.52

test system: Salmonella typhimurium; assay: Mutagenicity in Salmonella typhimurium TA98 at 0.3125 mg/ml after 48 hrs by AMES MPF assay in presence of Sprague-Dawley rat liver microsomal S9 fraction relative to baseline; assay type: toxicity, organism-based; details: salmonella enterica subsp. enterica serovar typhimurium; outline: as §1

SMILES	fold change (FC)
Cc1ccc(C2=NN(c3nc(-c4ccc(S(C)(=O)=O)cc4)cs3)C(c3ccc(F)cc3)C2)s1 (stereo not drawn)	0.27

test system: Aspergillus parasiticus; assay: Antifungal activity against Aspergillus parasiticus NRRL 465 after 72 hrs by broth microdilution assay; assay type: functional; details: NRRL 465, 72 h
Outline: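 Compounds dissolved in DMSO, diluted in sterile distilled water from 4 to 0.0039 mg/mL. Molds grown on PDA at 25 °C for 5 days, suspended in double-strength PDB at 10⁵ spores/mL. Incubated at 25 °C for 72 h; mycelial growth read under stereo microscope. MIC = lowest concentration inhibiting visible growth. Ketoconazole reference.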

SMILES	MIC [mg/L]
Cc1ccc(C2=NN(c3nc(-c4ccc(S(C)(=O)=O)cc4)cs3)C(c3ccc(F)cc3)C2)s1 (stereo not drawn)	250 (≈ 502 µM)

test system: Salmonella typhimurium; assay: Mutagenicity in Salmonella typhimurium TA100 at 0.3125 mg/ml after 48 hrs by AMES MPF assay in absence of Sprague-Dawley rat liver microsomal S9 fraction relative to baseline; assay type: toxicity, organism-based; details: salmonella enterica subsp. enterica serovar typhimurium; outline: as §1

SMILES	fold change (FC)
Cc1ccc(C2=NN(c3nc(-c4ccc(S(C)(=O)=O)cc4)cs3)C(c3ccc(F)cc3)C2)s1 (stereo not drawn)	1.04

test system: Salmonella typhimurium; assay: Mutagenicity in Salmonella typhimurium TA100 at 1.25 mg/ml after 48 hrs by AMES MPF assay in absence of Sprague-Dawley rat liver microsomal S9 fraction relative to baseline; assay type: toxicity, organism-based; details: salmonella enterica subsp. enterica serovar typhimurium; outline: as §1

SMILES	fold change (FC)
Cc1ccc(C2=NN(c3nc(-c4ccc(S(C)(=O)=O)cc4)cs3)C(c3ccc(F)cc3)C2)s1 (stereo not drawn)	0.52

test system: [Candida] zeylanoides; assay: Antifungal activity against Candida zeylanoides NRLL Y 1774 after 48 hrs by broth microdilution assay; assay type: functional; details: Dujonia zeylanoides, NRLL Y 1774, 48 h; outline: as §2

SMILES	MIC [mg/L]
Cc1ccc(C2=NN(c3nc(-c4ccc(S(C)(=O)=O)cc4)cs3)C(c3ccc(F)cc3)C2)s1 (stereo not drawn)	250 (≈ 502 µM)

test system: A549; assay: Antiproliferative activity against human A549 cells after 24 hrs by XTT assay; assay type: functional, cell-based; details: A549, 24 h
Outline: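 A549 cells in RPMI and NIH/3T3 cells in DMEM, each with fetal calf serum, antibiotics and 7.5% NaHCO₃, at 37 °C, 5% CO₂. Seeded at 20,000 cells/well, 24 h, then compounds added in medium at 500–3.9 doses (final DMSO <0.1%) for 24 h. XTT read after 3 h at 480 nm (ref 680 nm). IC₅₀ by non-linear regression; triplicates; cisplatin control.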

SMILES	IC50 [mg/L]
Cc1ccc(C2=NN(c3nc(-c4ccc(S(C)(=O)=O)cc4)cs3)C(c3ccc(F)cc3)C2)s1 (stereo not drawn)	> 500

test system: Salmonella typhimurium; assay: Mutagenicity in Salmonella typhimurium TA100 at 1.25 mg/ml after 48 hrs by AMES MPF assay in presence of Sprague-Dawley rat liver microsomal S9 fraction relative to baseline; assay type: toxicity, organism-based; details: salmonella enterica subsp. enterica serovar typhimurium; outline: as §1

SMILES	fold change (FC)
Cc1ccc(C2=NN(c3nc(-c4ccc(S(C)(=O)=O)cc4)cs3)C(c3ccc(F)cc3)C2)s1 (stereo not drawn)	0.8

test system: Salmonella typhimurium; assay: Mutagenicity in Salmonella typhimurium TA98 at 0.156 mg/ml after 48 hrs by AMES MPF assay in absence of Sprague-Dawley rat liver microsomal S9 fraction relative to baseline; assay type: toxicity, organism-based; details: salmonella enterica subsp. enterica serovar typhimurium; outline: as §1

SMILES	fold change (FC)
Cc1ccc(C2=NN(c3nc(-c4ccc(S(C)(=O)=O)cc4)cs3)C(c3ccc(F)cc3)C2)s1 (stereo not drawn)	0.67
